Consider two molecules from article PMC9350900 (ACS chemical neuroscience, 2021).

The nature of data set [1]: Radiometabolite analysis of blood samples in non-human primate. It counts as in vivo, rhesus monkey (Macaca mulatta). The conditions noted are these: rhesus monkey blood, 10 min. In a few lines:
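Anesthetised rhesus monkey given 185 MBq of the [18F] tracer as an i.v. bolus. Venous blood (~3 mL) drawn via saphenous catheter at 2, 10, 30, 45 and 90 min post-injection. Samples analysed by radio-HPLC for radiolabelled metabolites and the time-varying fraction of unmetabolized parent tracer.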

A short description of data set [2]: Dynamic PET imaging in wild-type mice. It counts as in vivo, mouse. As to conditions: wt male mice. In outline: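 Three male C57BL/6 mice (7.5 months, 29–32 g) given an i.v. bolus of the [18F] tracer (9.1 ± 1.1 MBq; Am 18 ± 10 GBq/μmol). 60-min dynamic PET/MRI in 33 frames, FBP reconstruction. Decay-corrected, no attenuation or scatter correction. Whole-brain TAC via MR template atlas; SUV = regional radioactivity normalised to injected activity and body weight.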

Data set [3] in a line: Dynamic PET imaging in healthy rats. It counts as in vivo, rat. In a few lines: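 Two healthy Sprague-Dawley rats, 3 months old (male 358 g, female 241 g), injected i.v. with 15.5 and 16.5 MBq of the [18F] tracer (Am 19 and 8 GBq/μmol). 120-min dynamic PET/MRI in 39 frames, FBP with Hann filter. Decay-corrected, without attenuation or scatter correction. Whole-brain TAC from MR template atlas; SUV normalised to injected activity and body weight.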

Data set [4] is described as follows: Lipophilicity by shake-flask method. It counts as physicochemical. As to conditions: 1-octanol.
The nature of data set [5]: Baseline dynamic PET imaging in non-human primate. It counts as in vivo, rhesus monkey (Macaca mulatta). As to conditions: rhesus monkey, i.v. 185 MBq. In outline:
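Rhesus monkey sedated with ketamine (15 mg/kg i.m.) plus glycopyrrolate (0.01 mg/kg i.m.), intubated, and kept under isoflurane (0.5–2.0%) in 40% oxygen/air. CT scan for attenuation correction. The [18F] tracer (185 MBq, <1.0 microgram mass) was given as a slow i.v. bolus (~20 s) with saline flush. Dynamic 90-min scan in 27 frames, FBP-reconstructed with full corrections. Whole-brain ROI time-activity curve in SUV.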

Data set [6] is classed as in vitro ADME. As to conditions: human.
Data set [7] concerns the target P-glycoprotein (Homo sapiens, UniProt P08183). The conditions noted are these: MDCK-MDR1.
For data set [8] the following is noted: rat.
For data set [9] the following is noted: human.
The format of data set [10] is in vitro ADME. As to conditions: rat.
For data set [11], the system named is 93 CNS receptors and enzymes, including MAO-A and MAO-B. Description: Off-target selectivity screen. It counts as binding. As to conditions: 93 proteins including MAO-A and MAO-B, 1.0 μM.
The target of data set [12] is T1, melatonin binding site (MT3 (ML2)) on quinone dehydrogenase 2 (Mesocricetus auratus, UniProt A0ABM2YAB8).
T1 sequence (A0ABM2YAB8 1-231): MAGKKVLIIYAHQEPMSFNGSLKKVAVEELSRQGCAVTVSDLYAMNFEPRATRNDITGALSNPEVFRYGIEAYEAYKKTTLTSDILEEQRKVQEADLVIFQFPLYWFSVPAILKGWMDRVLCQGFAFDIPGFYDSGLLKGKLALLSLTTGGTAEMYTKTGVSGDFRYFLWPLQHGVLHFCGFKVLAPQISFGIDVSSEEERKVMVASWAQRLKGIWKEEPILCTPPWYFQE
The experiment in a line: Off-target selectivity screen. The conditions noted are these: 1.0 μM, specific radioligand.

Molecules are shown by their SMILES. Where two headings read alike, the source gives them in different places.

P-glycoprotein, sequence (P08183 whole entry): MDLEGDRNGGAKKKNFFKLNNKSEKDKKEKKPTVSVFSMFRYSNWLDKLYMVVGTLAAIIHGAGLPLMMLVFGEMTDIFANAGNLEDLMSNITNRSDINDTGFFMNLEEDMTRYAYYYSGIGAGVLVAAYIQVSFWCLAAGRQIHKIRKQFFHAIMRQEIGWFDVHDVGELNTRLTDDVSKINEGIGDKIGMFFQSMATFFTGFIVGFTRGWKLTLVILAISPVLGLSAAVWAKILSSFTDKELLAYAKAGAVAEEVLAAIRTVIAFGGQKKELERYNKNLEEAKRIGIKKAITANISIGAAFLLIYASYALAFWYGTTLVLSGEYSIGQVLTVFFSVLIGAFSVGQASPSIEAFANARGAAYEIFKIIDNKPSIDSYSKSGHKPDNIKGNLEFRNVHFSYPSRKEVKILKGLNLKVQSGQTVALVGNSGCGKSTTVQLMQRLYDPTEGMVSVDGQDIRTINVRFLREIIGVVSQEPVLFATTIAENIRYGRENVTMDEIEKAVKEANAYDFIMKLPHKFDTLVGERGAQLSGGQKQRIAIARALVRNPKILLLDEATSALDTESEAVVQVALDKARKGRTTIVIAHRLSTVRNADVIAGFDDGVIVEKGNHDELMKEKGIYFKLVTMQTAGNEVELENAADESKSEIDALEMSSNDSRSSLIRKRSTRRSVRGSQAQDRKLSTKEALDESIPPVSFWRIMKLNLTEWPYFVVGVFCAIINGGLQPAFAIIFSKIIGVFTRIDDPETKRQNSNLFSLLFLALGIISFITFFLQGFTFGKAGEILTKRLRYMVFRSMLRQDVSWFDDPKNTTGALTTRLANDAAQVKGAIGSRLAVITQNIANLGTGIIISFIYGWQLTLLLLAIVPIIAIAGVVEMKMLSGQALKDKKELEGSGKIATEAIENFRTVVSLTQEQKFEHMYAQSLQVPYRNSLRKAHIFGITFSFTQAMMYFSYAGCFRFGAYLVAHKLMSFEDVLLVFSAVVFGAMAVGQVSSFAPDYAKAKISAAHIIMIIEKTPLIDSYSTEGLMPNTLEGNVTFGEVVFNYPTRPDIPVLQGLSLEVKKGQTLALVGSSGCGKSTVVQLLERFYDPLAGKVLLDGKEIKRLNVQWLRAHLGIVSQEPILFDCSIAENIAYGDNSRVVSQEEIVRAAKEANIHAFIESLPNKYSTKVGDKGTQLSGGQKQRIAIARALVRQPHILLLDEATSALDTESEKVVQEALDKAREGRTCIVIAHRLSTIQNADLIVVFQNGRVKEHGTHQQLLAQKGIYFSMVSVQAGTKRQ

For the molecule `OCC1CCN(c2ccc(-c3cc4cc(O)ccc4[nH]3)c([18F])n2)CC1` [[^18F]CBD-2115], the “fraction of unmetabolized parent” value in data set [1] worked out at 45%. The “maximum radioactivity in whole brain” value in data set [2] (i.v. bolus 9.1 ± 1.1 MBq) is 0.66 SUV; in data set [3] (i.v. 15.5 and 16.5 MBq) it was 0.5 SUV. Also, the “whole brain radioactivity after 30 min” value is given as “below 0.1 SUV” in data set [2] (i.v., after 30 min) and “below 0.1 SUV” in data set [3] (i.v., after 30 min). The molecule also had a logD7.4 in [4] of 2.99 ± 0.15. The same molecule displayed a peak brain activity in [5] of 0.65 SUV. In addition, the “time to peak brain activity” value in [5] was ≤ 2 min. Also, the “brain activity after 25 min” value in data set [5] (after 25 min) is “below 0.2 SUV”.
For `OCC1CCN(c2ccc(-c3cc4cc(O)ccc4[nH]3)c(F)n2)CC1` [CBD-2115], the “stability in liver microsomes” value in data set [6] is on record as 8.56 mL/min/kg; in data set [10], 63.84 mL/min/kg. Also, the “efflux ratio (B-A/A-B)” value in data set [7] stood at 0.98. Besides, the results for the “free fraction in blood plasma” value in data set [8] and in [9] were 2.85% and 2.70%, respectively. Moreover, in data set [11], the affinity for off-targets result was “no significant affinity”. Further, in data set [12], the interaction with off-target entry is given as “specific interaction”.
